hERG rescue = compounds protecting human hERG from proarrhythmic drug block; actives 0.51% (n = 310,000); CHO-hERG, FluxOR thallium flux, dofetilide IC70 present; activation (rescue from dofetilide block), less the hit threshold, % at 10 µM; Q12809;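 active means activation above the mean of controls blocked by dofetilide plus 5 SD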;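 further: thallium influx through hERG after potassium depolarization seen as dye fluorescence rise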
KCNK9 block = inhibitors of human KCNK9 two-pore domain potassium channel. HEK293 KCNK9, FluxOR thallium flux fluorescence; active compounds read low. B-score at 10 µM. actives 1.2% (n = 310,000). AID 488922;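 active means ratio B-score over 3 SD below the library mean, with starting fluorescence within 5 SD of its mean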;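 further: negative B-score means less thallium flux so channel inhibition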
Kir21 inh = inhibitors of mouse Kir2.1 inward-rectifier potassium channel; HEK293-Kir2.1, FluxOR thallium flux fluorescence; active compounds read low; B-score at 10 µM; actives 0.85% (n = 310,000);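 active means fluorescence ratio B-score at or below minus 3 SD of library scores, with starting-brightness B-score within 2 SD, cut at about -4.2 in these data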;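 further: channel flux triggered by added potassium and thallium sulfate stimulus; B-score of peak minus minimum fluorescence over baseline after thallium stimulus; more negative B-score means stronger Kir2.1 block with less thallium influx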
Target sequence (P35561 whole entry, looked up): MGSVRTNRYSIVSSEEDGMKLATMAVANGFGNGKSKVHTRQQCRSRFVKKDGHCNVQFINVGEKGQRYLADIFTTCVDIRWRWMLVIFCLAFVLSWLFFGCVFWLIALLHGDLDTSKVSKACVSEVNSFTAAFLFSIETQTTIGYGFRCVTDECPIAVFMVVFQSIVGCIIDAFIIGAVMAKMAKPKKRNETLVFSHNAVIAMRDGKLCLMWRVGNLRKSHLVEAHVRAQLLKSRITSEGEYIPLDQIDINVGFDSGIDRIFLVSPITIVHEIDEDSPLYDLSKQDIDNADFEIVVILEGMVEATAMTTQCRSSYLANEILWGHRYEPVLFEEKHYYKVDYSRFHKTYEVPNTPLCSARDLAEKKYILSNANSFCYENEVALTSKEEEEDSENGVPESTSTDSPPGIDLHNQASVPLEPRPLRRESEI
KCNQ1 inh = human KCNQ1 channel inhibition; P51787; CHO-K1 KCNQ1, FluxOR thallium flux fluorescence; active compounds read high; B-score at 10 µM; actives 1.3% (n = 310,000);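 active means compounds whose thallium flux B-score, printed positive for inhibition, exceeds three library SD while starting fluorescence stays within three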;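 further: channel opened by potassium depolarization with thallium stimulus after 20 min compound exposure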
KCNK3 block = human KCNK3 channel inhibition, primary screen; O14649; CHO-KCNK3 thallium flux, FluxOR fluorescence; active compounds read low; B-score at 10 µM; actives 0.84% (n = 340,000);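 active means B-score under library mean minus 4 SD, starting fluorescence ratio at most library mean plus 5 SD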;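 further: more negative B-score means stronger inhibition of thallium flux through KCNK3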
KCNQ1 act = potentiates or activates the human KCNQ1 potassium channel; B-score at 10 µM; actives 0.35% (n = 310,000); P51787; AID 2648; CHO-K1 KCNQ1, thallium flux FluxOR fluorescence; active compounds read high;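 active means fluorescence ratio B-score, a plate-corrected score, at least three library SD, with initial intensity B-score within 5 SD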
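Assay system: stable KCNQ1 CHO-K1 line; medium: assay buffer, equal DMSO in all wells; timing: 90 min dye loading and 20 min compound exposure, both at room temperature; technique: kinetic FluxOR thallium fluorescence, 10-s 1-Hz baseline, 110-s post-stimulus read; read-out basis: B score of baseline-normalized fluorescence ratio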
Numbers stand for hits; n = inactive; x = no result shown. This is a sample that favours compounds with a hit; in the whole collection about 3.8% have one here.

SMILES | hERG rescue | KCNK9 block | Kir21 inh | KCNQ1 inh | KCNK3 block | KCNQ1 act
CC1(C)CC(c2nc(-c3ccc(Cl)cc3)cs2)CCS1 (centres undefined) | n | n | n | 9 | n | n
COc1ccc(C2/C=C\CN(Cc3ccco3)CC(=O)N2Cc2ccc(F)cc2)cc1 (centres undefined) | n | -6.9 | n | n | n | n
CC(CN(C)Cc1ccccc1)OC(=O)c1cccs1 (centres undefined) | 47 | n | n | n | n | n
COc1cc(OC)c(NS(=O)(=O)c2cc(Br)cnc2N)cc1Cl | n | n | -5.8 | n | n | n
CCOC(=O)CSc1ccc(S(=O)(=O)N(CC)CC)cc1[N+](=O)[O-] | n | -6.8 | n | n | n | n
Cc1cnc(C(=O)NCc2ccc(F)cc2)cn1 | n | n | n | n | n | n
COc1ccc(CCCNC(=O)C2CCC(=O)N(CCc3cccc(F)c3)C2)cc1 (centres undefined) | n | n | n | n | n | n
COc1ccccc1NC(=O)c1ccccc1NS(=O)(=O)c1cccs1 | n | n | n | 6 | n | n
O=C(Nc1cccnc1)c1cn(-c2ccccc2)nc1-c1cccs1 | n | n | n | n | n | n
COc1ccc(N(CC(=O)Nc2cccnc2)S(=O)(=O)c2ccccc2)cc1Cl | n | n | n | n | n | n
CC[n+]1c(/C=C2/C=C(C)CC(C)C2)sc2ccccc21 (centres undefined) | n | n | n | 6 | n | n
Cc1ccc2c(CC(=O)OC(C)C(=O)Nc3ncc(Cl)cc3Cl)coc2c1 (centres undefined) | n | n | -4.48 | n | n | n
CCCCn1c(=O)n(Cc2cccc(F)c2)c(=O)c2c1ncn2Cc1ccco1 | n | n | n | n | -10 | n
C[C@H](NC(=O)c1nc[nH]c1C(=O)NC(c1ccccc1)c1ccccc1)C(=O)OC(C)(C)C | n | -7 | n | n | n | n
OC(c1ccccc1)(C1CCCCC1)C(CN1CCOCC1)c1ccccc1 (centres undefined) | n | n | n | 6 | n | n
O=C(COc1ccc(Cl)cc1Cl)Nc1c(-c2cccs2)nc2ccccn12 | n | n | n | n | n | n
CCc1ccc2[nH]c(=O)c(CN(CCCN3CCOCC3)C(=O)Nc3ccc(Cl)cc3)cc2c1 | n | n | n | n | n | n
C[n+]1ccc(/C=N/Nc2nc(Cl)c(C#N)c(Cl)c2Cl)cc1 | n | n | n | n | n | n
Cc1c(C)n(CCc2c[nH]c3ccccc23)ccc1=O | n | n | n | n | n | n
Cc1cc(C)c(S(=O)(=O)NCC(c2ccco2)N2CCc3ccccc3C2)c(C)c1 (centres undefined) | n | -6.8 | n | n | n | n
COc1ccccc1NS(=O)(=O)c1cc(Cl)ccc1OC | n | n | -4.8 | n | n | n
Cc1ccc(OC(=O)c2ccc(Br)o2)cc1 | 22 | n | n | n | n | n
O=C(NNC(=S)NCC1CCCO1)c1cccc(S(=O)(=O)N2CCOCC2)c1 (centres undefined) | n | n | n | n | n | n
O=C1CCCCN1CCC(=O)N1CCCC(Nc2ccccc2)C1 (centres undefined) | n | n | n | n | n | n
O=C(Nc1ccc(Cc2ccncc2)cc1)c1cccc([N+](=O)[O-])c1 | 9.8 | n | n | n | n | n
SMILES | hERG rescue | KCNK9 block | Kir21 inh | KCNQ1 inh | KCNK3 block | KCNQ1 act
COc1ccc(CNC(=S)Nc2ccccc2)cc1 | n | n | n | n | n | n
CCOC(=O)C1=C(COc2ccc(C)cc2)NC(=O)NC1c1cc(C)ccc1C (centres undefined) | n | n | n | n | n | n
C[C@@H](C(=O)CC(=O)OC(C)(C)C)[C@@H](O)c1c(F)cccc1Cl | n | -8.01 | n | n | n | n
CCCCn1c(-c2ccccc2C)nc2cc3[nH]c(=O)c(C(C)C)nc3cc21 | n | -8.1 | n | n | n | n
Cc1ccc2nsnc2c1S(=O)(=O)Nc1cccc2nsnc12 | 5.2 | n | n | n | n | 11
Cc1cc2cc(CN3C(=O)c4ccccc4C3=O)ccc2n1C | n | n | n | n | n | n
